Source: ChEMBL document CHEMBL2163306, “Synthesis of new chiral xanthone derivatives acting as nerve conduction blockers in the rat sciatic nerve” (Eur J Med Chem, 2012)
Calls of active or inactive are those of the source. The calls are words filed in the database; no cut-off is given here.

What was measured:
[1] = Antihemolytic activity against hypotonic hemolysis in Wistar rat erythrocytes at 100 uM after 10 mins relative to control; type: functional, Erythrocyte
Summary of the method: (§1)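 Blood was taken by puncture from urethane-anaesthetized (1.2 g/kg) Wistar rats and heparinised. After centrifugation, plasma and leukocyte layer were removed and cells were resuspended in 154 mM NaCl/10 mM phosphate buffer pH 7.0. The suspension was added to drug dilutions in hypotonic NaCl/phosphate buffer pH 7.0 (NaCl 63–67 mM for 50% haemolysis) and held 10 min at room temperature. It was then spun, and supernatant haemoglobin was read at 540 nm. Run in duplicate; expressed as relative haemolysis.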

[2] = system: Erythrocyte; experiment: Antihemolytic activity against hypotonic hemolysis in Wistar rat erythrocytes after 10 mins; type: functional, cell-based; summary of the method: as §1
[3] = system: Sciatic nerve; experiment: Inhibition of amplitude of compound action potential in isolated Wistar rat sciatic nerve at 0.1 to 3 uM after 15 mins by electrophysiology assay; type: functional, tissue-based
Summary of the method: (§2)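 Sciatic nerve bundles 3–4 cm long came from adult Wistar rats (200–400 g). Drugs in Tyrode's solution were applied cumulatively (0.100–3.00 µM) at 1 mL/min flow, with at least 15 min contact each. Blockade was taken as percentage decrement in compound action potential amplitude versus control. Solvent was at most 0.05% v/v.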

[4] = system: Erythrocyte; experiment: Antihemolytic activity against hypotonic hemolysis in Wistar rat erythrocytes at 100 uM after 10 mins relative to sucrase; type: functional, cell-based; summary of the method: as §1
[5] = system: Erythrocyte; experiment: Antihemolytic activity against hypotonic hemolysis in Wistar rat erythrocytes at 0.1 to 1 uM after 10 mins; type: functional, cell-based; summary of the method: as §1
[6] = Toxicity in isolated Wistar rat sciatic nerve assessed as axonal damage by LDH assay; type: tissue-based; settings: ex_vivo
Summary of the method: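 Neuronal damage in isolated Wistar rat sciatic nerve bundles was gauged from LDH activity leaked into the incubation medium over time, following the Bergmeyer method.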

[7] = system: Sciatic nerve; experiment: Inhibition of amplitude of compound action potential in isolated Wistar rat sciatic nerve after 15 mins by electrophysiology assay; type: functional, tissue-based; summary of the method: as §2
[8] = system: Erythrocyte; experiment: Antihemolytic activity against hypotonic hemolysis in Wistar rat erythrocytes at 0.1 to 30 uM after 10 mins; type: functional, cell-based; summary of the method: as §1
[9] = system: Erythrocyte; experiment: Antihemolytic activity against hypotonic hemolysis in Wistar rat erythrocytes at 0.3 to 1 uM after 10 mins; type: functional, cell-based; summary of the method: as §1
[10] = system: Erythrocyte; experiment: Antihemolytic activity against hypotonic hemolysis in Wistar rat erythrocytes at 0.1 to 100 uM after 10 mins; type: functional, cell-based; summary of the method: as §1

SMILES	Ratio [1]	inhibition [3]	Activity [6]	inhibition [7]	Activity [9]	other results
CCCCOc1cc(C(=O)NCCN(CC)CC)c2ccccc2n1 [DIBUCAINE]	0.421	Active				Activity [2]: Dose-dependent effect
COc1ccc2c(=O)c3cc(C(=O)N[C@H](CO)C(C)C)ccc3oc2c1			Non-toxic	Dose-dependent effect		Activity [4]: Active; Activity [5]: Active
O=c1c2ccccc2oc2ccccc12 [XANTHONE]	0.686					Activity [8]: inactive
COc1ccc2c(=O)c3cc(C(=O)N[C@@H](C)c4ccc(C)cc4)ccc3oc2c1	0.967		Non-toxic	Dose-dependent effect	Active	
OC[C@H]1O[C@@](CO)(O[C@H]2O[C@H](CO)[C@@H](O)[C@H](O)[C@H]2O)[C@@H](O)[C@@H]1O		inactive				Activity [10]: Active
COc1ccc2c(=O)c3cc(C(=O)N[C@H](CO)CC(C)C)ccc3oc2c1			Non-toxic	Dose-dependent effect	Active	
